# Laboratory results taken from ChEMBL document CHEMBL1157268, “ent-Labdane diterpenoids from Andrographis paniculata” (2006).
# The source made the active and inactive calls. The calls are words filed in the database; no cut-off is given here.
# Experiments:
# Micrococcus luteus = experiment: Antimicrobial activity against Micrococcus luteus at 10 ug/ml by disk diffusion assay; assay type: functional, organism-based
# Summary of the method: (§1)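 Qualitative screen on agar plates: each diterpenoid applied to disks at 10 µg/mL and tested in parallel against eight strains (B. subtilis, S. aureus, E. coli, M. luteus, S. lutea, C. albicans, C. sake, A. niger). Growth inhibition was scored as a clear inhibition zone around the disk, with zone diameter in mm as the read-out.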
# Candida albicans = experiment: Antimicrobial activity against Candida albicans at 10 ug/ml by disk diffusion assay; assay type: functional, organism-based; summary of the method: as §1
# Staphylococcus aureus = experiment: Antimicrobial activity against Staphylococcus aureus at 10 ug/ml by disk diffusion assay; assay type: functional, organism-based; summary of the method: as §1
# Bacillus subtilis = experiment: Antimicrobial activity against Bacillus subtilis at 10 ug/ml by disk diffusion assay; assay type: functional; settings: for zone of inhibition at 10 µg/mL: read-out: IZ; summary of the method: as §1
# [Candida] sake = Antimicrobial activity against Candida sake at 10 ug/ml by disk diffusion assay; assay type: functional, organism-based; summary of the method: as §1
# Escherichia coli = experiment: Antimicrobial activity against Escherichia coli at 10 ug/ml by disk diffusion assay; assay type: functional, organism-based; summary of the method: as §1
# Aspergillus niger = experiment: Antimicrobial activity against Aspergillus niger at 10 ug/ml by disk diffusion assay; assay type: functional, organism-based; summary of the method: as §1
SMILES,Activity (Micrococcus luteus),Activity (Candida albicans),Activity (Staphylococcus aureus),zone of inhibition at 10 µg/mL (Bacillus subtilis) [mm],Activity ([Candida] sake),Activity (Escherichia coli),Activity (Aspergillus niger),Activity (Bacillus subtilis)
C=C1CC[C@@H]2[C@](C)(CO)[C@H](O)CC[C@@]2(C)[C@@H]1C[C@@H](O)C1=CCOC1=O,inactive,inactive,inactive,7,inactive,inactive,inactive,
C=C1CC[C@@H]2C(C)(C)[C@H](O[C@@H]3O[C@H](CO)[C@@H](O)[C@H](O)[C@H]3O)CC[C@@]2(C)[C@@H]1CCC1=CCOC1=O,inactive,inactive,inactive,,inactive,inactive,inactive,inactive
C=C1CCC2C(C)(CO)C(O)CCC2(C)C1/C=C/C1=CC(C2(CCC3=CCOC3=O)C(=C)CCC3C(C)(CO)C(O)CCC32C)OC1=O (stereo not given),inactive,inactive,inactive,,inactive,inactive,inactive,inactive
C=C1CC[C@H]2[C@@](C)(CCC[C@@]2(C)C(=O)O[C@@H]2O[C@H](CO)[C@@H](O)[C@H](O)[C@H]2O)[C@@H]1CC/C(=C/CO)CO,inactive,inactive,inactive,,inactive,inactive,inactive,inactive
C=C1CC[C@@H]2[C@](C)(CO[C@@H]3O[C@H](CO)[C@@H](O)[C@H](O)[C@H]3O)[C@H](O)CC[C@@]2(C)[C@@H]1/C=C/C1=CCOC1=O,inactive,inactive,inactive,,inactive,inactive,inactive,inactive
C=C1CC[C@@H]2[C@](C)(CO)CCC[C@@]2(C)[C@@H]1CCC1=CCOC1=O [ANDROGRAPANIN],inactive,inactive,inactive,7,inactive,inactive,inactive,
C=C1CC[C@@H]2[C@](C)(CO[C@@H]3O[C@H](CO)[C@@H](O)[C@H](O)[C@H]3O)[C@H](O)CC[C@@]2(C)[C@@H]1CCC1=CCOC1=O,inactive,inactive,inactive,,inactive,inactive,inactive,inactive
C=C1CC[C@@H]2[C@](C)(CO[C@@H]3O[C@H](CO)[C@@H](O)[C@H](O)[C@H]3O)CCC[C@@]2(C)[C@@H]1CCC1=CCOC1=O,inactive,inactive,inactive,,inactive,inactive,inactive,inactive
C=C1CC[C@@H]2[C@](C)(CO)[C@H](O)CC[C@@]2(C)[C@@H]1C/C=C1/C(=O)OC[C@H]1O,inactive,inactive,inactive,,inactive,inactive,inactive,inactive
C[C@]1(CO)[C@H]2CC[C@H](CO)[C@@H](CCC3=CCOC3=O)[C@]2(C)CC[C@H]1O,inactive,inactive,inactive,,inactive,inactive,inactive,inactive
C[C@]1(CO)[C@H]2CC[C@]3(CO3)[C@@H](CCC3=CCOC3=O)[C@]2(C)CC[C@H]1O,inactive,inactive,inactive,,inactive,inactive,inactive,inactive
C=C1CC[C@@H]2[C@](C)(CO)[C@H](O)CC[C@@]2(C)[C@@H]1C/C=C1\C(=O)OCC1O (stereo not given in full) [ISOANDROGRAPHOLIDE],inactive,inactive,inactive,7,inactive,inactive,inactive,
C=C1CC[C@@H]2[C@](C)(CO[C@@H]3O[C@H](CO)[C@@H](O)[C@H](O)[C@H]3O[C@@H]3OC[C@](O)(CO)[C@H]3O)CCC[C@@]2(C)[C@@H]1CCC1=CCOC1=O,inactive,inactive,inactive,,inactive,inactive,inactive,inactive
C=C1CC[C@@H]2[C@](C)(CO[C@@H]3O[C@H](CO)[C@@H](O)[C@H](O)[C@H]3O)[C@H](O)CC[C@@]2(C)[C@@H]1C/C=C1/C(=O)OC[C@H]1O,inactive,inactive,inactive,,inactive,inactive,inactive,inactive
C=C1CC[C@@H]2[C@](C)(CO)[C@H](O)CC[C@@]2(C)[C@@H]1C(O)/C=C1\CCOC1=O (stereo not given in full),inactive,inactive,inactive,,inactive,inactive,inactive,inactive
C=C1CC[C@@H]2[C@](C)(CO)[C@H](O)CC[C@@]2(C)[C@@H]1CCC1=CCOC1=O,inactive,inactive,inactive,,inactive,inactive,inactive,inactive
C=C1CC[C@@H]2[C@](C)(CO)[C@H](O[C@@H]3O[C@H](CO)[C@@H](O)[C@H](O)[C@H]3O)CC[C@@]2(C)[C@@H]1C/C=C1/C(=O)OC[C@H]1O,inactive,inactive,inactive,,inactive,inactive,inactive,inactive
C=C1CC[C@H]2[C@@](C)(CC[C@@H](O)[C@@]2(C)CO)[C@@H]1C(=O)/C=C1\CCOC1=O,inactive,inactive,inactive,,inactive,inactive,inactive,inactive
C=C1CC[C@@H]2[C@](C)(CO)[C@H](O)CC[C@@]2(C)[C@@H]1/C=C/C1=CCOC1=O,inactive,inactive,inactive,7,inactive,inactive,inactive,
C=C1CC[C@@H]2[C@](C)(CO)[C@H](O)CC[C@@]2(C)[C@@H]1C[C@@H](O)C1C(=O)OC[C@H]1O (stereo not given in full),inactive,inactive,inactive,,inactive,inactive,inactive,inactive
